ChEMBL document CHEMBL4376840, “Application of Fluorine- and Nitrogen-Walk Approaches: Defining the Structural and Functional Diversity of 2-Phenylindole Class of Cannabinoid 1 Receptor Positive Allosteric Modulators” (J Med Chem, 2020)
Active and inactive are the calls of the source.

Key:
Cannabinoid receptor 1 [1] = target: T1, Cannabinoid receptor 1 (Homo sapiens, UniProt P21554); assay: Positive allosteric modulatory activity at human CB1R expressed in CHO-K1 cells assessed as increase in CP55940-induced beta-arrestin2 recruitment after 90 mins in presence of CP55940 at EC20 concentration by pathhunter beta-arrestin assay; assay type: cell-based
T1 sequence (P21554 whole entry): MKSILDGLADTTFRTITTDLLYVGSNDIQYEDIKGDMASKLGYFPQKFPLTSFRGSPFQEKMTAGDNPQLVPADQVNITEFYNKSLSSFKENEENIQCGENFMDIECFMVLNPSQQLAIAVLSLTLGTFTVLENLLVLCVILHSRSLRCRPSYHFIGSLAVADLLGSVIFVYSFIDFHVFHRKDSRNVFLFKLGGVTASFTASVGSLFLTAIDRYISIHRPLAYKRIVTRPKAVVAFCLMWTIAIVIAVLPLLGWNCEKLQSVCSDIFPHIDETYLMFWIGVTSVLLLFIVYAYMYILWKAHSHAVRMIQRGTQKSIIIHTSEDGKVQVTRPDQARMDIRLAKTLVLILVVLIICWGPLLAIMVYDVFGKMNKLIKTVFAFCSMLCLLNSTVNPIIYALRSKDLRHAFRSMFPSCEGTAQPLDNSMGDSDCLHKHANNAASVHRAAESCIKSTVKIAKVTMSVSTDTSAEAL
Method in brief: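 Read-out was chemiluminescent β-arrestin2 recruitment, fit with a 4-parameter regression. n = 1–3 independent experiments in duplicate.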

Cannabinoid receptor 1 [2] = target: Cannabinoid receptor 1 (Rattus norvegicus, UniProt P20272); assay: Allosteric agonist activity at N-terminal GFP-tagged rat CB1R expressed in HEK293 cells assessed as inhibition of forskolin-induced cAMP production after 30 min by TR-FRET assay; assay type: functional, cell-based
Sequence of Cannabinoid receptor 1 (Rattus norvegicus, UniProt P20272) (P20272 whole entry): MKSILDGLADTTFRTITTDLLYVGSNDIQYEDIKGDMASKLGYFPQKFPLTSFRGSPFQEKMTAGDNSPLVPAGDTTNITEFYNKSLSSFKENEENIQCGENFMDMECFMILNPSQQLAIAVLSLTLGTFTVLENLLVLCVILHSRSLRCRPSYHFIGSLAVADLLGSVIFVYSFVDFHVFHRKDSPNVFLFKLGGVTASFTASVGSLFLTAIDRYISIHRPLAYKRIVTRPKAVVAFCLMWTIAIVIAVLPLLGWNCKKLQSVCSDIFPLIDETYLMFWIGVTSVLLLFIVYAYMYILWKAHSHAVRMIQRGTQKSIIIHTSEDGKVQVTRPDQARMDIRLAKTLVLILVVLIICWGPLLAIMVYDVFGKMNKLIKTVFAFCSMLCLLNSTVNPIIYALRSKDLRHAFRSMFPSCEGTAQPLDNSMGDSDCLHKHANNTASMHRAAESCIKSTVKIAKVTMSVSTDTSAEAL
Method in brief: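 HEK293 cells stably expressing N-terminal GFP-tagged rat CB1R were trypsin-EDTA dissociated and resuspended in HBSS with 0.1% BSA and 0.5mM IBMX at 500 cells/well. Cells got 5μM forskolin plus compound (1 pM – 10 μM) alone for 30 min. 4-parameter fit; Emin is the lower plateau. n ≥ 3, triplicate.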

[3] = target: Cannabinoid receptor 1 (Rattus norvegicus) (UniProt P20272); assay: (§1) Positive allosteric modulatory activity at N-terminal GFP-tagged rat CB1R receptor expressed in HEK293 cells assessed as increase in CP55940-induced inhibition of forskolin-induced cAMP accumulation by measuring Emax for cAMP accumulation at low concentration of CP55940 at 0.001 microM after 30 mins by TR-FRET assay relative to forskolin; assay type: functional, cell-based
Sequence of Cannabinoid receptor 1 (Rattus norvegicus) (P20272 whole entry): as above

[4] = target: Cannabinoid receptor 1 (Rattus norvegicus) (UniProt P20272); assay: as §1, with “concentrations” for “concentration”, “0.03” for “0.001”; assay type: functional, cell-based
Cannabinoid receptor 1 [5] = target: T1, Cannabinoid receptor 1; assay: Displacement of [3H]SR141716A from human CB1R receptor expressed in CHO cell membranes after 2 hrs by liquid scintillation spectrometry analysis
Cannabinoid receptor 1 [6] = target: T1, Cannabinoid receptor 1; assay: Positive allosteric modulation activity at human CB1 receptor expressed in CHO cell membranes assessed as increase in [3H]CP55940 binding at 1 uM measured after 90 mins in presence of [35S]GTPgammaS by liquid scintillation analysis; assay type: functional
Cannabinoid receptor 1 [7] = target: T1, Cannabinoid receptor 1; assay: Agonist activity at human CB1 receptor expressed in CHO cell membranes assessed as increase in G-protein coupling by measuring [35S]GTPgammaS binding after 90 mins in presence of [35S]GTPgammaS by liquid scintillation analysis; assay type: functional
Method in brief: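 [35S]GTPγS binding to G protein in membranes from CHO cells stably expressing human CB1R, with test compound given alone. Data fit to a variable-slope 4-parameter nonlinear regression. n = 4–6 independent experiments in duplicate.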

Cannabinoid receptor 1 [8] = target: T1, Cannabinoid receptor 1; assay: Positive allosteric modulatory activity at human CB1R expressed in CHO-K1 cells assessed as increase in CP55940-induced inhibition of forskolin-induced cAMP accumulation by measuring cAMP accumulation at minimal level at higher concentration after 90 mins in presence of 100 nM CP55940 by hit-hunter cAMP assay relative to forskolin; assay type: functional, cell-based
Method in brief: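 Uses the HitHunter CHO-K1 hCB1R cAMP set-up above. […] Data normalized to % forskolin, 4-parameter fit. n ≥ 6, triplicate.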

Cannabinoid receptor 1 [9] = target: T1, Cannabinoid receptor 1; assay: Allosteric agonist activity at human CB1R expressed in CHO-K1 cells assessed as increase in beta arrestin2 recruitment after 90 mins by pathhunter beta-arrestin assay relative to CP55940; assay type: cell-based
Method in brief: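 PathHunter CHO-K1 hCB1R cells (20,000/well) were held overnight in Opti-MEM with 1% FBS. Compound alone (0.10 nM – 10 μM) was given at 37°C for 90 min, then detection solution for 60 min at room temperature and chemiluminescence was read.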

Cannabinoid receptor 1 [10] = target: T1, Cannabinoid receptor 1; assay: Positive allosteric modulatory activity at human CB1R expressed in CHO-K1 cells assessed as maximal increase in CP55940-induced beta arrestin2 recruitment after 90 mins in presence of 100 nM CP55940 by pathhunter beta-arrestin assay relative to CP55940; assay type: cell-based
Mus musculus [11] = assay: Antiallodynic activity in ip dosed CFA-induced mechanical allodynia CD1 mouse model assessed as increase in ipsilateral paw withdrawal threshold measured every 3 hrs for 2 days post treatment by Von Frey test; assay type: functional, organism-based
Method in brief: (§2)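 Mice received CFA injection into one paw. Mechanical paw withdrawal thresholds were measured in the injected (ipsilateral) and contralateral paws after i.p. compound at 0.1, 0.3, 1, 3, 10 or 30 mg/kg, compared with vehicle-treated groups at the same times.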

Mus musculus [12] = assay: Antiallodynic activity against CFA-induced mechanical allodynia CD1 mouse model assessed as increase in ipsilateral paw withdrawal threshold at 3 to 30 mg/kg, ip measured every 3 hrs for 2 days post treatment by Von Frey test; assay type: functional, organism-based; method in brief: as §2
Mus musculus [13] = assay: Antiallodynic activity against CFA-induced mechanical allodynia CD1 mouse model assessed as increase in ipsilateral paw withdrawal threshold at 30 mg/kg, ip after 30 mins post treatment by Von Frey test; assay type: functional, organism-based
Method in brief: (§3)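 Time course in the CFA model at 30 mg/kg i.p. Ipsilateral and contralateral mechanical paw withdrawal thresholds were followed from 30 min to 4 h post-injection in wild-type and CB1 knockout mice. Compared with vehicle by ANOVA and Bonferroni post hoc tests.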

Mus musculus [14] = assay: Antiallodynic activity against CFA-induced mechanical allodynia CD1 mouse model assessed as effect on ipsilateral paw withdrawal threshold at 30 mg/kg, ip after 4 hrs post treatment by Von Frey test; assay type: functional, organism-based; method in brief: as §3
Mus musculus [15] = assay: Antiallodynic activity against CFA-induced mechanical allodynia CB1 receptor knockout CD1 mouse assessed as effect on ipsilateral paw withdrawal threshold at 30 mg/kg, ip measured for 0.5 to 4 hrs by Von Frey test; assay type: functional, organism-based; method in brief: as §3
Mus musculus [16] = assay: Effect on contralateral paw withdrawl threshold in CFA-induced mechanical allodynia CB1 receptor knockout CD1 mouse model at 0.1 to 30 mg/kg, ip measured for 0.5 to 4 hrs by Von Frey test; assay type: ADME, organism-based; conditions: in vivo
[17] = Toxicity in C57BL/6 mouse assessed as catalepsy at 0.1 to 10 mg/kg, ip after 5 mins by bar holding assay; assay type: organism-based; conditions: in vivo
Method in brief: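 Male C57BL/6 mice were given 0.1 – 10 mg/kg compound or vehicle (1:1:18 ethanol:cremaphor:saline). Catalepsy was assessed at 5 min as % MPE with a 60 sec maximum. n = 5–6.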

Mus musculus [18] = assay: Antinociceptive activity in ip dosed C57BL/6 mouse after 20 mins post treatment by warm water tail-flick assay; assay type: functional, organism-based
[19] = target: Cannabinoid receptor 1 (Rattus norvegicus) (UniProt P20272); assay: Positive allosteric modulatory activity at N-terminal GFP-tagged rat CB1R receptor expressed in HEK293 cells assessed as downward shift in CP55940 dependent concentration response curve for inhibition of forskolin-induced cAMP accumulation after 30 mins by TR-FRET assay; assay type: functional, cell-based
[20] = human, microsomes, 1 µM
[21] = rat, microsomes, 1 µM

Compound | EC50 (Cannabinoid receptor 1 [1]) [nM] | EC50 (Cannabinoid receptor 1 [2]) [nM] | Emax [3] [%] | Emax [4] [%] | Ki (Cannabinoid receptor 1 [5]) [nM] | Activity (Cannabinoid receptor 1 [6]) | EC50 (Cannabinoid receptor 1 [7]) [nM] | Emin (Cannabinoid receptor 1 [8]) [%] | Emax (Cannabinoid receptor 1 [9]) [%] | Emax (Cannabinoid receptor 1 [10]) [%] | Activity (Mus musculus [11]) | Activity (Mus musculus [12]) | Activity (Mus musculus [13]) | Activity (Mus musculus [14]) | Activity (Mus musculus [15]) | Activity (Mus musculus [16]) | Activity [17] | Activity (Mus musculus [18]) | Activity [19] | CLH [20] [µL/min] | further results
O=[N+]([O-])CC(c1ccccc1F)c1c(-c2cccc(F)c2)[nH]c2c(F)cccc12 (stereo unspecified) | 510 | 26 | 74 | 63 | 5.2 | Active | 33 | 10 | 25 | 130 | Dose-dependent effect | Active | Active | inactive | inactive | Non-Toxic | Non-Toxic | Dose-dependent effect | Dose-dependent effect | 44.4 | 
O=[N+]([O-])CC(c1ccccc1F)c1c(-c2cccc(F)c2)[nH]c2cc(F)ccc12 (stereo unspecified) | 750 | 27 | 76 | 58 | 4.8 | Active | 47 | 9 | 34 | 130 | Dose-dependent effect | Active | Active | inactive | inactive | Non-Toxic | Non-Toxic | Dose-dependent effect | Dose-dependent effect | 44.9 | CLH [21]: 248 µL/min
